In ChEMBL document CHEMBL3044709, “Antimicrobial furostanol saponins from the seeds of Capsicum annuum L. var. acuminatum” (2002):
In brackets after ≈: the same amount, converted by molar mass.

Columns and labels:
Type in all cases: functional
Escherichia coli [1] = experiment: Antimicrobial activity against Escherichia coli DSM 682 after 48 hr by agar dilution method; settings: DSM 682, 48 h
In short: (§1)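 Agar dilution on standard plate count agar: 0.5 mL of a 2-fold serial dilution of sample mixed into 9.5 mL medium, poured into Petri dishes, organism streaked on the surface. Incubated at 28 °C (36 and 48 h). MIC is the lowest tested concentration with no visible growth.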

Escherichia coli [2] = experiment: Antimicrobial activity against Escherichia coli ATCC 35346 after 48 hr by agar dilution method; settings: ATCC 35346, 48 h; in short: as §1
Stutzerimonas stutzeri = experiment: Antimicrobial activity against Pseudomonas stutzeri ATCC 962 after 48 hr by agar dilution method; settings: ATCC 962, 48 h; in short: as §1
Pseudomonas aeruginosa = experiment: Antimicrobial activity against Pseudomonas aeruginosa DSM 1117 after 48 hr by agar dilution method; settings: DSM 1117, 48 h; in short: as §1
[3] = test system: Limosilactobacillus fermentum; experiment: Antimicrobial activity against Lactobacillus fermentum DSM 20052 after 48 hr by agar dilution method; settings: DSM 20052, 48 h; in short: as §1
Lacticaseibacillus casei = experiment: Antimicrobial activity against Lactobacillus casei DSM 20011 after 48 hr by agar dilution method; settings: DSM 20011, 48 h; in short: as §1
[4] = test system: Lactiplantibacillus plantarum; experiment: Antimicrobial activity against Lactobacillus plantarum DSM 20174 after 48 hr by agar dilution method; settings: DSM 20174, 48 h; in short: as §1
[5] = test system: Lacticaseibacillus rhamnosus; experiment: Antimicrobial activity against Lactobacillus rhamnosus DSM 20021 after 48 hr by agar dilution method; settings: DSM 20021, 48 h; in short: as §1
Bacillus cereus = experiment: Antimicrobial activity against Bacillus cereus DSM 345 after 48 hr by agar dilution method; settings: DSM 345, 48 h; in short: as §1
Micrococcus luteus = experiment: Antimicrobial activity against Micrococcus luteus DSM 348 after 48 hr by agar dilution method; settings: DSM 348, 48 h; in short: as §1
Staphylococcus aureus = experiment: Antimicrobial activity against Staphylococcus aureus subsp. aureus DSM 346 after 48 hr by agar dilution method; settings: DSM 346, 48 h; in short: as §1
[6] = test system: Staphylococcus epidermidis; experiment: Antimicrobial activity against Staphylococcus epidermidis DSM 1798 after 48 hr by agar dilution method; settings: DSM 1798, 48 h; in short: as §1
Bacillus licheniformis = experiment: Antimicrobial activity against Bacillus licheniformis DSM 13=ATCC 14580 after 48 hr by agar dilution method; settings: DSM 13 = ATCC 14580, 48 h; in short: as §1
Bacillus subtilis = experiment: Antimicrobial activity against Bacillus subtilis DSM 345 after 48 hr by agar dilution method; settings: DSM 345, 48 h; in short: as §1
Enterococcus faecalis = experiment: Antimicrobial activity against Enterococcus faecalis DSM 2570 after 48 hr by agar dilution method; settings: DSM 2570, 48 h; in short: as §1
Rhizopus arrhizus = experiment: Antimicrobial activity against Rhizopus oryzae ATCC 56536 after 48 hr by agar dilution method; settings: ATCC 56536, 48 h
In short: (§2)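 Fungi tested by agar dilution in malt agar. Serial 2-fold sample dilutions (0.5 mL) were mixed with 9.5 mL medium and plated, then streaked with the organism. Incubation at 28 °C for 36 and 48 h. MIC is the lowest tested concentration without growth.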

Trichoderma viride = experiment: Antimicrobial activity against Hypocrea rufa ATCC 28020 after 48 hr by agar dilution method; settings: ATCC 28020, 48 h; in short: as §2
Setophoma terrestris = experiment: Antimicrobial activity against Setophoma terrestris ATCC 11321 after 48 hr by agar dilution method; settings: ATCC 11321, 48 h; in short: as §2
Penicillium expansum = experiment: Antimicrobial activity against Penicillium expansum ATCC 7861 after 48 hr by agar dilution method; settings: ATCC 7861, 48 h; in short: as §2

Row | Compound | MIC (Escherichia coli [1]) [µg/mL] | MIC (Escherichia coli [2]) [µg/mL] | MIC (Stutzerimonas stutzeri) [µg/mL] | MIC (Pseudomonas aeruginosa) [µg/mL] | MIC [3] [µg/mL] | MIC (Lacticaseibacillus casei) [µg/mL] | MIC [5] [µg/mL] | MIC (Bacillus cereus) [µg/mL] | MIC (Micrococcus luteus) [µg/mL] | MIC (Staphylococcus aureus) [µg/mL] | MIC [6] [µg/mL] | MIC (Bacillus licheniformis) [µg/mL] | MIC (Bacillus subtilis) [µg/mL] | MIC (Enterococcus faecalis) [µg/mL] | MIC (Rhizopus arrhizus) [µg/mL] | MIC (Trichoderma viride) [µg/mL] | MIC (Setophoma terrestris) [µg/mL] | MIC (Penicillium expansum) [µg/mL] | MIC [4] [µg/mL]
1 | COC1(CC[C@@H](C)CO[C@@H]2O[C@H](CO)[C@@H](O)[C@H](O)[C@H]2O)O[C@H]2C[C@H]3[C@@H]4CC[C@H]5C[C@@H](O[C@@H]6O[C@H](CO)[C@H](O[C@@H]7O[C@H](CO)[C@@H](O)[C@H](O[C@@H]8OC[C@@H](O)[C@H](O)[C@H]8O)[C@H]7O[C@@H]7O[C@H](CO)[C@@H](O)[C@H](O[C@@H]8O[C@H](CO)[C@@H](O)[C@H](O)[C@H]8O)[C@H]7O)[C@H](O)[C@H]6O)CC[C@]5(C)[C@H]4CC[C@]3(C)[C@H]2[C@@H]1C (stereo not given in full) [22-O-METHYL-CAPSICOSIDE D] | 1000 (≈ 719 µM) | 1000 (≈ 719 µM) | > 1000 | > 1000 | 1000 (≈ 719 µM) | 1000 (≈ 719 µM) | 1000 (≈ 719 µM) | 1000 (≈ 719 µM) | > 1000 | > 1000 | > 1000 | > 1000 | > 1000 | > 1000 |  |  |  |  | 1000 (≈ 719 µM)
2 | C=C[C@](C)(CC/C=C(\C)CC/C=C(\C)CC/C=C(/C)CO[C@@H]1O[C@@H](C)[C@H](O)[C@@H](O[C@@H]2O[C@H](CO[C@@H]3O[C@@H](C)[C@H](O)[C@@H](O)[C@H]3O)[C@@H](O)[C@H](O)[C@H]2O)[C@H]1O)O[C@@H]1O[C@H](CO)[C@@H](O)[C@H](O)[C@H]1O[C@@H]1O[C@H](CO)[C@@H](O)[C@H](O)[C@H]1O [CAPSIANOSIDE II] | 1000 (≈ 921 µM) | 1000 (≈ 921 µM) | > 1000 | > 1000 | 1000 (≈ 921 µM) | 1000 (≈ 921 µM) | 1000 (≈ 921 µM) | 1000 (≈ 921 µM) | > 1000 | > 1000 | > 1000 | > 1000 | > 1000 | > 1000 | 1000 (≈ 921 µM) | 1000 (≈ 921 µM) | 1000 (≈ 921 µM) | 1000 (≈ 921 µM) | 1000 (≈ 921 µM)
3 | C[C@H](CCC1(O)O[C@H]2C[C@H]3[C@@H]4CC[C@H]5C[C@@H](O[C@@H]6O[C@H](CO)[C@H](O[C@@H]7O[C@H](CO)[C@@H](O)[C@H](O[C@@H]8OC[C@@H](O)[C@H](O)[C@H]8O)[C@H]7O[C@@H]7O[C@H](CO)[C@@H](O)[C@H](O)[C@H]7O)[C@H](O)[C@H]6O)CC[C@]5(C)[C@H]4CC[C@]3(C)[C@H]2[C@@H]1C)CO[C@@H]1O[C@H](CO)[C@@H](O)[C@H](O)[C@H]1O (stereo not given in full) [TIMOSAPONIN I2] | 1000 (≈ 823 µM) | 1000 (≈ 823 µM) | > 1000 | > 1000 | 1000 (≈ 823 µM) | 1000 (≈ 823 µM) | 1000 (≈ 823 µM) | 1000 (≈ 823 µM) | > 1000 | > 1000 | > 1000 | > 1000 | > 1000 | > 1000 | 1000 (≈ 823 µM) | > 1000 | 1000 (≈ 823 µM) | > 1000 | 1000 (≈ 823 µM)

More lines, main results first:

Row | MIC (Escherichia coli [1]) [µg/mL] | MIC (Escherichia coli [2]) [µg/mL] | MIC (Stutzerimonas stutzeri) [µg/mL] | MIC (Pseudomonas aeruginosa) [µg/mL] | MIC [3] [µg/mL] | MIC (Lacticaseibacillus casei) [µg/mL] | MIC [5] [µg/mL] | MIC (Bacillus cereus) [µg/mL] | MIC (Micrococcus luteus) [µg/mL] | MIC (Staphylococcus aureus) [µg/mL] | MIC [6] [µg/mL] | MIC (Bacillus licheniformis) [µg/mL] | MIC (Bacillus subtilis) [µg/mL] | MIC (Enterococcus faecalis) [µg/mL] | MIC (Rhizopus arrhizus) [µg/mL] | MIC (Trichoderma viride) [µg/mL] | MIC (Setophoma terrestris) [µg/mL] | MIC (Penicillium expansum) [µg/mL] | Compound | MIC [4] [µg/mL]
4 | 1000 (≈ 702 µM) | 1000 (≈ 702 µM) | > 1000 | > 1000 | 1000 (≈ 702 µM) | 1000 (≈ 702 µM) | 1000 (≈ 702 µM) | 1000 (≈ 702 µM) | > 1000 | > 1000 | > 1000 | > 1000 | > 1000 | > 1000 | 1000 (≈ 702 µM) | > 1000 | 1000 (≈ 702 µM) | 1000 (≈ 702 µM) | C[C@H](CCC1(O)O[C@H]2C[C@H]3[C@@H]4CC[C@H]5C[C@@H](O[C@@H]6O[C@H](CO)[C@H](O[C@@H]7O[C@H](CO)[C@@H](O)[C@H](O[C@@H]8O[C@H](CO)[C@@H](O)[C@H](O)[C@H]8O)[C@H]7O[C@@H]7O[C@H](CO)[C@@H](O)[C@H](O[C@@H]8O[C@H](CO)[C@@H](O)[C@H](O)[C@H]8O)[C@H]7O)[C@H](O)[C@H]6O)[C@H](O)C[C@]5(C)[C@H]4CC[C@]3(C)[C@H]2[C@@H]1C)CO[C@@H]1O[C@H](CO)[C@@H](O)[C@H](O)[C@H]1O (stereo not given in full) [CAPSICOSIDE A] | 1000 (≈ 702 µM)
5 | 1000 (≈ 726 µM) | 1000 (≈ 726 µM) | > 1000 | > 1000 | 1000 (≈ 726 µM) | 1000 (≈ 726 µM) | 1000 (≈ 726 µM) | 1000 (≈ 726 µM) | > 1000 | > 1000 | > 1000 | > 1000 | > 1000 | > 1000 | 1000 (≈ 726 µM) | > 1000 | 1000 (≈ 726 µM) | > 1000 | C[C@H](CCC1(O)O[C@H]2C[C@H]3[C@@H]4CC[C@H]5C[C@@H](O[C@@H]6O[C@H](CO)[C@H](O[C@@H]7O[C@H](CO)[C@@H](O)[C@H](O[C@@H]8OC[C@@H](O)[C@H](O)[C@H]8O)[C@H]7O[C@@H]7O[C@H](CO)[C@@H](O)[C@H](O[C@@H]8O[C@H](CO)[C@@H](O)[C@H](O)[C@H]8O)[C@H]7O)[C@H](O)[C@H]6O)CC[C@]5(C)[C@H]4CC[C@]3(C)[C@H]2[C@@H]1C)CO[C@@H]1O[C@H](CO)[C@@H](O)[C@H](O)[C@H]1O (stereo not given in full) [CAPSICOSIDE D] | 1000 (≈ 726 µM)
6 | 1000 (≈ 710 µM) | 1000 (≈ 710 µM) | > 1000 | > 1000 | 1000 (≈ 710 µM) | 1000 (≈ 710 µM) | 1000 (≈ 710 µM) | 1000 (≈ 710 µM) | > 1000 | > 1000 | > 1000 | > 1000 | > 1000 | > 1000 | 1000 (≈ 710 µM) | 1000 (≈ 710 µM) | 1000 (≈ 710 µM) | 1000 (≈ 710 µM) | C[C@H](CCC1(O)O[C@H]2C[C@H]3[C@@H]4CC[C@H]5C[C@@H](O[C@@H]6O[C@H](CO)[C@H](O[C@@H]7O[C@H](CO)[C@@H](O)[C@H](O[C@@H]8O[C@H](CO)[C@@H](O)[C@H](O)[C@H]8O)[C@H]7O[C@@H]7O[C@H](CO)[C@@H](O)[C@H](O[C@@H]8O[C@H](CO)[C@@H](O)[C@H](O)[C@H]8O)[C@H]7O)[C@H](O)[C@H]6O)CC[C@]5(C)[C@H]4CC[C@]3(C)[C@H]2[C@@H]1C)CO[C@@H]1O[C@H](CO)[C@@H](O)[C@H](O)[C@H]1O (stereo not given in full) [CAPSICOSIDE G] | 1000 (≈ 710 µM)
7 | 1000 (≈ 711 µM) | 1000 (≈ 711 µM) | > 1000 | > 1000 | 1000 (≈ 711 µM) | 1000 (≈ 711 µM) | 1000 (≈ 711 µM) | 1000 (≈ 711 µM) | > 1000 | > 1000 | > 1000 | > 1000 | > 1000 | > 1000 |  |  |  |  | CC1=C(CC[C@@H](C)CO[C@@H]2O[C@H](CO)[C@@H](O)[C@H](O)[C@H]2O)O[C@H]2C[C@H]3[C@@H]4CC[C@H]5C[C@@H](O[C@@H]6O[C@H](CO)[C@H](O[C@@H]7O[C@H](CO)[C@@H](O)[C@H](O[C@@H]8O[C@H](CO)[C@@H](O)[C@H](O)[C@H]8O)[C@H]7O[C@@H]7O[C@H](CO)[C@@H](O)[C@H](O[C@@H]8O[C@H](CO)[C@@H](O)[C@H](O)[C@H]8O)[C@H]7O)[C@H](O)[C@H]6O)[C@H](O)C[C@]5(C)[C@H]4CC[C@]3(C)[C@@H]12 [Capsicoside F] | 1000 (≈ 711 µM)
